A selection: hits, their analogues and other compounds. The true share with any hit is near 0.72%.
mIAP inh: inhibitors of mouse IAP, primary screen, biochemical, luminescence, uHTS | intestinal alkaline phosphatase [Mus musculus] | purified mouse IAP, CDP-Star luminescence, 30 min | inhibition, % at 10 µM | 330,000 compounds, 0.2% hits | AID 2806, 2010;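 active = inhibition of at least 40% at 10 µM in the primary screen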;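 note: plate controls were DMSO with enzyme for no effect and no enzyme wells for full effect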
bIAP inhibitor: bovine intestinal alkaline phosphatase inhibitors, primary screen, selectivity assay for TNAP inhibitor project, biochemical, bovine IAP, CDP-star luminescence; alkaline phosphatase, intestinal [Bos taurus]; purified bovine IAP, 30 min; inhibition, % at 20 µM; 190,000 tested, under 10 active; AID 1019, 2008;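 active = over 50% inhibition of intestinal alkaline phosphatase at 20 µM in the single-dose screen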
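Assay system: bovine IAP enzyme; medium: DEA buffer 100 mM, pH 9.8, with MgCl2 1.0 mM, ZnCl2 0.02 mM; doses: 20 µM single dose; incubation: enzyme reaction for 30 min at room temperature; detection: CDP-star luminescence signal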
bIAP act: bovine intestinal alkaline phosphatase activators, primary screen, biochemical, bovine IAP, CDP-star luminescence. alkaline phosphatase, intestinal [Bos taurus]. purified bovine IAP, 30 min; hits give high values; fold of DMSO-control signal, blank-subtracted. activation factor at 20 µM. 200,000 compounds, 0.17% hits. AID 1016, 2008;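 active = activation factor of 2 or more at 20 µM, a signal rise over negative controls twice the positive control's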
hIAP inh: human IAP inhibitors, primary screen, biochemical, luminescence, uHTS. inhibition, % at 10 µM. 330,000 compounds, 0.12% hits. purified IAP, CDP-Star luminescence, 30 min. Intestinal-type alkaline phosphatase (Homo sapiens), P09923. AID 2544, 2010;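 active = inhibition reaching a set limit with compound at 10 µM in the primary screen, cut at about 35% in these data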;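 note: plate controls were DMSO wells with enzyme for no effect and no-enzyme buffer wells for full effect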
Target sequence (P09923 whole entry, looked up): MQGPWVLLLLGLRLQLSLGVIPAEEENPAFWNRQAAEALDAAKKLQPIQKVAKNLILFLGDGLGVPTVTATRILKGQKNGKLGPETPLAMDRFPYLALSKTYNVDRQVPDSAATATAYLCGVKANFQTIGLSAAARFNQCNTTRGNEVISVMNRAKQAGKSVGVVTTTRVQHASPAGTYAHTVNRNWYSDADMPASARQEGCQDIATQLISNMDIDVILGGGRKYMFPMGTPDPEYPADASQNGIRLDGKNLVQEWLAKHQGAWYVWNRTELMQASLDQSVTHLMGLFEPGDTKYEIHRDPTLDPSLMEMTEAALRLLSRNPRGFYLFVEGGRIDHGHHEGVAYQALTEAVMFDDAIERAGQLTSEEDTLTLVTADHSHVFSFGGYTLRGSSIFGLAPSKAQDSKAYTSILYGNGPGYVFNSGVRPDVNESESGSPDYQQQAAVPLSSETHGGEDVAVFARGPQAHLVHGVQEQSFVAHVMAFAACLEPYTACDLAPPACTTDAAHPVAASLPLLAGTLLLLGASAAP
hIAP activ: human IAP activators, primary screen, biochemical, luminescence, uHTS | activation factor at 10 µM | 330,000 compounds, 0.16% hits | Intestinal-type alkaline phosphatase (Homo sapiens), P09923 | purified human IAP, CDP-Star luminescence, 30 min; hits give high values; 1 = vehicle-only enzyme, 0 = enzyme-free background | AID 2524, 2010;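 active = activation factor of the enzyme at least 2-fold when tested at 20 µM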
mIAP act: activators of mouse IAP, primary screen, biochemical, luminescence, uHTS. muIAP, CDP-Star luminescence, 30 min; hits give high values; 1 = vehicle-only enzyme signal, 0 = enzyme-free wells. intestinal alkaline phosphatase [Mus musculus]. AID 2805, 2010. 330,000 compounds, 0.24% hits. activation factor at 10 µM;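 active = activation factor of at least 2 at 20 µM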
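System: Mouse IAP enzyme | Also added: CDP-Star substrate | Dosing: Compounds dispensed in DMSO | Schedule: 30 min enzyme-substrate-compound incubation at room temperature | Technique: Chemiluminescence readout | Control set: DMSO-only wells and no-enzyme negative control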
hIAP act confirm: human IAP activators, confirmation, biochemical, luminescence, single concentration, uHTS hits; activation (%Activity, negative = activation), % at 8.3 µM; AID 434926, 2010; 880 compounds, 10% hits; shares compounds with hIAP activ; purified IAP, CDP-Star luminescence, 30 min; hits give low values;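 active = at least twofold enzyme activation in any of six single-dose repeats, which the averaged readout prints as negative percent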
Numbers without * were called inactive; . = not tested or not shown.

SMILES	mIAP inh	bIAP inhibitor	bIAP act	hIAP inh	hIAP activ	mIAP act	hIAP act confirm
COc1ccc(/C=C(/C(=O)c2ccc(Cl)cc2Cl)n2cncn2)cc1	3	9	0.9	-4	1	0.97	.
CCN(CC)c1ccc(/C=N/NC(=O)c2nnn(-c3nonc3N)c2C(C)C)c(O)c1	14	.	.	-100	2*	0.86	32
COc1ccc(OC)c(NC(=O)c2cc(-c3cc(C)ccc3O)n[nH]2)c1	-2	.	.	-108	2.1*	1	-42*
CC(OC(=O)Cn1cnc2c1c(=O)n(C)c(=O)n2C)C(=O)NC(C)c1ccc(Cl)cc1Cl (configuration not stated)	-1	.	.	-5	1	1	.
CC(/C=N/NC(=O)Cn1cnc2ccccc21)=C\c1ccccc1	8	12	0.9	-6	1.1	0.92	.
CCn1ncc(/C=N/NC(=O)c2ccc3c(c2)OCO3)c1C	-7	5	0.9	-14	1.1	1.1	.
CC(C)C(NS(=O)(=O)c1cccs1)C(=O)NCCCN1CCCCCC1 (configuration not stated)	-1	.	.	-4	1	1	.
O=C(N/N=C/c1c(O)ccc2ccccc12)c1[nH]ncc1Br	23	11	0.9	-120	2.2*	0.77	43
Cc1nc(C)c(-c2ccc(SCC(=O)Nc3cccc(Cl)c3)nn2)s1	4	.	.	-10	1.1	0.96	.
N#Cc1c(-c2ccccc2)nc(N2CCOCC2)[nH]c1=O	-4	8	0.9	38*	0.62	1	28
Fc1cccc(/C=N/Nc2ncnc3nc[nH]c23)c1	-10	0	1	-97	2	1.1	.
O=C(Cc1csc(-c2ccccc2)n1)Nc1ccc(C(F)(F)F)cc1	1	16	0.8	-4	1	0.99	.
Cc1ccc(C)c(NC(=O)c2cc(-c3cc(C)ccc3O)n[nH]2)c1	-12	.	.	-121	2.2*	1.1	-58
C[C@H](NC(=O)c1nc[nH]c1C(=O)N1CCc2ccccc2C1)C(=O)OC(C)(C)C	-14	.	.	-170	2.7*	1.1	-57
COc1ccc(N2CCN(C(=O)CSc3nnc4c5cc(C)ccc5n(C)c4n3)CC2)cc1	7	7	0.9	-160	2.6*	0.93	-69
CCn1c2ccccc2c2cc(/C=N/n3c(-c4cc(C)[nH]n4)n[nH]c3=S)ccc21	-9	.	.	-106	2.1*	1.1	14
CC(CNC(=O)CN1C(=O)NC2(CCCCC2)C1=O)c1ccccc1 (configuration not stated)	4	.	.	-5	1	0.96	.
O=C(NCc1ccco1)c1nc2c(nnn2Cc2cccc(Cl)c2)c(=O)[nH]1	-9	-3	1	-24	1.2	1.1	.
CCSc1nnc(NC(=O)c2ccc3ccccc3n2)s1	15	1	1	-113	2.1*	0.85	-7
CCCN1C(=O)/C(=C2/C=Cc3ccccc3N2CC)SC1=S	34	4	1	38*	0.62	0.66	6
CCCC(=O)Nc1ccc(C(=O)N/N=C/c2ccc([N+](=O)[O-])o2)cc1	40*	-38	1.4	-28	1.3	0.6	.
COc1ccc(NC(=O)OCCn2c([N+](=O)[O-])cnc2C)cc1	-12	0	1	-26	1.3	1.1	.
CN(C)c1nc(NC(C)(C)C)nc(SCC(=O)Nc2ccccc2)n1	-16	-7	1.1	5	0.95	1.2	.
C[C@H](CO)N1C[C@H](C)[C@H](CN(C)Cc2ccccc2)Oc2c(NC(=O)Nc3ccc(F)cc3)cccc2C1=O	-70	.	.	4	0.96	1.7	.
CCCN1C(=O)c2ccc(C(=O)Nc3nccs3)cc2C1=O	-3	2	1	-22	1.2	1	.
SMILES	mIAP inh	bIAP inhibitor	bIAP act	hIAP inh	hIAP activ	mIAP act	hIAP act confirm
Cc1ccc(NC(=O)c2sc3ccccc3c2Cl)nc1	2	1	1	-110	2.1*	0.98	-29
O=[N+]([O-])c1ccccc1S(=O)(=O)Nc1ccc2c(c1)OCCO2	3	.	.	22	0.78	0.97	.
Cc1nn(C)c(C)c1NC(=O)Nc1cccc(C(F)(F)F)c1	-4	6	0.9	-6	1.1	1	.
Nc1cc(Nc2ccccc2)ccn1	4	.	.	38*	0.62	0.96	8
O=C(NC1CCCC1)c1ccc2c(c1)N(Cc1ccc(F)cc1)CCS2	-14	.	.	39*	0.61	1.1	-67
CCNC(=S)NNC(=O)CSc1nc2ccccc2[nH]1	-10	-29	1.3	-143	2.4*	1.1	-30
COc1ccccc1C(=O)NCC(=O)NCc1cc(=O)n(C)c(=O)n1C	6	.	.	39*	0.61	0.94	-5
COC(=O)C1CCN(S(=O)(=O)c2cc3c4c(c2)CCN4C(=O)CC3)CC1	2	.	.	5	0.95	0.98	.
CCCCC#Cc1cncc(C(=O)N/N=C/c2cccc(OC)c2)c1	4	.	.	40*	0.6	0.96	-37
CNC(=O)c1[nH]cnc1C(=O)Nc1ccccn1	13	-51	1.5	-110	2.1*	0.87	-18
S=C(Nc1ccc(N2CCOCC2)cc1)Nc1ccc2nc(-c3ccco3)c(-c3ccco3)nc2c1	45*	23	0.8	12	0.88	0.55	.
Cc1ccc(NC(=O)CCC(=O)NNC(=S)Nc2ccc(F)cc2)c(C)c1	0	.	.	-70	1.7	1	.
O=C(NNC(=O)c1cc(Br)ccc1O)c1csc(N2CCOCC2)n1	23	.	.	-143	2.4*	0.77	7
c1csc(CNc2ncnc3ccc(-c4ccc5c(c4)OCCO5)cc23)c1	-11	.	.	4	0.96	1.1	.
CC(=O)N[C@@H](C)C(=O)N1CCN(S(=O)(=O)c2ccc(Cl)cc2)CC1	5	-4	1	-177	2.8*	0.95	-38
O=C(NNc1nc2c(F)cccc2s1)c1cc(=O)c2ccccc2o1	20	4	1	-174	2.7*	0.8	11
CC(C)/C=N/NC(=O)c1ccc(Cl)cc1	7	3	1	4	0.96	0.93	.
O=C1/C(=C\c2ccc(O)cc2)SC(=S)N1Cc1ccccc1	22	.	.	37*	0.63	0.78	2

Source: PubChem
